{"source": "ChEMBL document CHEMBL4152278", "about": "(Eur J Med Chem, 2018)", "key": {"[1]": {"test_system": "Influenza A virus", "assay": "Antiviral activity against Influenza A virus (A/WSN/1933(H1N1)) infected in MDCK cells expressing wild type neuraminidase assessed as protection against virus-induced cytopathic effect after 48 hrs by CellTiter96 aqueous non-radioactive cell proliferation assay", "assay_type": "functional, organism-based", "in_short": "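Virus at 100 TCID50 was premixed with inhibitor at varied concentrations, then added to MDCK cells (1×10^5 cells/mL). Cells were held 48 h at 37 °C under 5% CO2. Cytopathic effect was read as MTS absorbance at 490 nm after 15 min. EC50 was taken from a curve fit of percent CPE versus concentration.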"}, "[2]": {"assay": "Metabolic stability in […] assessed as parent compound remaining after 96 hrs by HPLC method", "assay_type": "ADME, cell-free, Oryctolagus cuniculus", "conditions": "rabbit, plasma; read-out: Stability"}, "[3]": {"assay": "Half life in borate buffer at pH 9.1 by HPLC method", "assay_type": "physicochemical", "in_short": "(§1)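 A 20 mM DMSO stock was diluted to 1 mM in buffer (50 mM HCl/KCl pH 1.3, acetate pH 4.1, phosphate pH 7.4 at 50 or 10 mM, borate pH 9.1, glycine pH 9.2), rat plasma or […]. Mixtures were shaken at 1000 rpm, 37 °C, and sampled over time for reversed-phase HPLC (214 or 254 nm). Half-life came from a pseudo-first-order fit; remaining parent was assessed at 96 h. Three runs for ZA derivatives, single for GOC derivatives.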"}, "[4]": {"assay": "Chemical stability in HCl/KCl solution at pH 1.3 assessed as parent compound remaining after 96 hrs by HPLC method", "assay_type": "physicochemical", "conditions": "read-out: Stability", "in_short": "as §1"}, "[5]": {"assay": "Half life in rabbit plasma by HPLC method", "assay_type": "ADME, cell-free, Oryctolagus cuniculus", "in_short": "as §1"}, "[6]": {"assay": "Half life in glycine buffer at pH 9.2 by HPLC method", "assay_type": "physicochemical", "in_short": "as §1"}, "[7]": {"assay": "Half life in HCl/KCl solution at pH 1.3 by HPLC method", "assay_type": "physicochemical", "in_short": "as §1"}, "[8]": {"assay": "Cytotoxicity against MDCK cells after 48 hrs by CellTiter96 aqueous non-radioactive cell proliferation assay", "assay_type": "cell-based, Canis lupus familiaris", "conditions": "dog"}, "[9]": {"test_system": "Influenza A virus", "assay": "Antiviral activity against Influenza A virus (A/WSN/1933(H1N1)) infected in BALB/c mouse assessed as protection against virus-induced infection at 48 umol/kg/day administered via oral gavage for 5 days", "assay_type": "functional, organism-based", "in_short": "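Female BALB/c mice (4–5 weeks old), 10 per group. Drug was given by oral gavage twice daily for 5 days at 48 μmol/kg/day. Intranasal challenge with 10 MLD50 of A/WSN/1933 (H1N1) 4 h after the first dose. PBS placebo on the same schedule. Survival was observed daily and compared by log-rank (Mantel–Cox) test.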"}, "[10]": {"assay": "Drug uptake in MDCK cells at 100 uM after 48 hrs by LC-MS analysis", "assay_type": "ADME, cell-based, Canis lupus familiaris", "conditions": "dog", "in_short": "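MDCK cells (2.5×10^6, grown overnight) were exposed to compound at 100 µM final in 2% FBS medium for 48 h, with a DMSO mock. Cells were washed, lysed in RIPA, methanol-precipitated at −80 °C and filtered (10 kDa cutoff). Parent and hydrolysis product were quantified by LC–MS/MS against calibration curves (0.03–300 µM) spiked into mock lysate.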"}, "[11]": {"assay": "Half life in human serum at 16 mg", "assay_type": "ADME, organism-based"}, "[12]": {"assay": "Half life in rat plasma by HPLC method", "assay_type": "ADME, cell-free", "in_short": "as §1"}, "[13]": {"assay": "Half life in 10 mM phosphate buffer at pH 7.4 by HPLC method", "assay_type": "physicochemical", "in_short": "as §1"}, "[14]": {"test_system": "Influenza A virus", "assay": "Antiviral activity against Influenza A virus (A/WSN/1933(H1N1)) infected in BALB/c mouse assessed as mouse survival rate at 1.2 umol/kg/day administered intranasally for 5 days and measured at day 21 relative to control", "assay_type": "functional", "conditions": "inhaled or nasal"}, "[15]": {"test_system": "Influenza A virus", "assay": "Antiviral activity against Influenza A virus (A/WSN/1933(H1N1)) infected in BALB/c mouse assessed as increase in mouse survival rate at 1.2 umol/kg/day administered intranasally for 5 days and measured at day 21 relative to control", "assay_type": "functional, organism-based"}, "[16]": {"assay": "Chemical stability in acetate buffer at pH 4.1 assessed as parent compound remaining after 96 hrs by HPLC method", "assay_type": "physicochemical", "conditions": "read-out: Stability", "in_short": "as §1"}, "[17]": {"test_system": "Influenza A virus", "assay": "Antiviral activity against Influenza A virus (A/WSN/1933(H1N1)) infected in BALB/c mouse assessed as increase in mouse survival rate at 2.4 umol/kg/day administered intranasally for 5 days and measured at day 21 relative to control", "assay_type": "functional, organism-based", "in_short": "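Female BALB/c mice (4–5 weeks old), 10 per group. Drug was given by intranasal instillation twice daily for 5 days at 2.4 μmol/kg/day, with half the dose at each administration. Mice were infected intranasally with 10 MLD50 of A/WSN/1933 (H1N1) under zoletil anaesthesia, 4 h after the first dose. PBS placebo on the same schedule. Survival was followed daily and curves compared by log-rank test.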"}, "[18]": {"assay": "Half life in 50 mM phosphate buffer at pH 7.4 by HPLC method", "assay_type": "physicochemical", "in_short": "as §1"}, "[19]": {"assay": "Half life in acetate buffer at pH 4.1 by HPLC method", "assay_type": "physicochemical", "in_short": "as §1"}}, "note": "Calls of active or inactive are those of the source."}
{"smiles": "CCC(CC)O[C@@H]1C=C(P(=O)(O)O)C[C@H](N/C(N)=N/C(=O)CSc2ccc3ccccc3c2)[C@H]1NC(C)=O", "values": [{"measurement": "EC50", "setting": "[1]", "value": 0.8, "unit": "nM"}]}
{"smiles": "CCCCCCCC(=O)/N=C(\\N)N[C@H]1CC(C(=O)O)=C[C@@H](OC(CC)CC)[C@@H]1NC(C)=O", "values": [{"measurement": "remaining at 96 h", "setting": "[2]", "value": 55, "unit": "%"}, {"measurement": "half-life", "setting": "[3]", "value": 18.1, "unit": "h"}, {"measurement": "remaining at 96 h", "setting": "[4]", "value": "> 75", "unit": "%"}, {"measurement": "half-life", "setting": "[5]", "value": 96, "unit": "h"}, {"measurement": "half-life", "setting": "[6]", "value": 22.4, "unit": "h"}, {"measurement": "half-life", "setting": "[7]", "value": "> 96", "unit": "h"}, {"measurement": "CC50 at 48 h", "setting": "[8]", "value": "> 100000", "unit": "nM"}, {"measurement": "EC50", "setting": "[1]", "value": 1, "unit": "nM"}, {"measurement": "Activity", "setting": "[9]", "value": "Active"}, {"measurement": "Drug uptake", "setting": "[10]", "value": 1225, "unit": "nM"}]}
{"smiles": "CCC(CC)O[C@@H]1C=C(C(=O)O)C[C@H](N)[C@H]1NC(C)=O", "note": "[OSELTAMIVIR CARBOXYLATE]", "values": [{"measurement": "CC50 at 48 h", "setting": "[8]", "value": "> 100000", "unit": "nM"}, {"measurement": "EC50", "setting": "[1]", "value": 16, "unit": "nM"}]}
{"smiles": "CCC(CC)O[C@@H]1C=C(C(=O)O)C[C@H](NC(=N)N)[C@H]1NC(C)=O", "values": [{"measurement": "CC50 at 48 h", "setting": "[8]", "value": "> 100000", "unit": "nM"}, {"measurement": "EC50", "setting": "[1]", "value": 7, "unit": "nM"}]}
{"smiles": "CC(=O)N[C@H]1[C@H]([C@H](O)[C@H](O)CO)OC(C(=O)O)=C[C@@H]1N=C(N)N", "note": "[ZANAMIVIR]", "values": [{"measurement": "half-life", "setting": "[11]", "value": "2 to 5", "unit": "h"}, {"measurement": "CC50 at 48 h", "setting": "[8]", "value": "> 100000", "unit": "nM"}]}
{"smiles": "COc1ccc2cc([C@H](C)C(=O)/N=C(\\N)N[C@H]3C=C(C(=O)O)O[C@@H]([C@H](O)[C@H](O)CO)[C@@H]3NC(C)=O)ccc2c1", "values": [{"measurement": "half-life", "setting": "[12]", "value": 67.7, "unit": "h"}, {"measurement": "half-life", "setting": "[13]", "value": 67.2, "unit": "h"}, {"measurement": "survival at 1.2 µmol/kg", "setting": "[14]", "value": 70, "unit": "%"}, {"measurement": "CC50 at 48 h", "setting": "[8]", "value": "> 100000", "unit": "nM"}, {"measurement": "EC50", "setting": "[1]", "value": 140, "unit": "nM"}]}
{"smiles": "CC(=O)N[C@H]1[C@H]([C@H](O)[C@H](O)CO)OC(C(=O)O)=C[C@@H]1NC(=N)N", "note": "[ZANAMIVIR]", "values": [{"measurement": "Activity", "setting": "[15]", "value": "Active"}, {"measurement": "EC50", "setting": "[1]", "value": 27, "unit": "nM"}]}
{"smiles": "CCCCCCCC(=O)/N=C(\\N)N[C@H]1C=C(C(=O)O)O[C@@H]([C@H](O)[C@H](O)CO)[C@@H]1NC(C)=O", "values": [{"measurement": "half-life", "setting": "[12]", "value": 29.5, "unit": "h"}, {"measurement": "half-life", "setting": "[13]", "value": 56.8, "unit": "h"}, {"measurement": "remaining at 96 h", "setting": "[16]", "value": "> 75", "unit": "%"}, {"measurement": "survival at 1.2 µmol/kg", "setting": "[14]", "value": 100, "unit": "%"}, {"measurement": "half-life", "setting": "[3]", "value": 26.1, "unit": "h"}, {"measurement": "Activity", "setting": "[17]", "value": "Active"}, {"measurement": "half-life", "setting": "[18]", "value": 39.2, "unit": "h"}, {"measurement": "half-life", "setting": "[19]", "value": "> 96", "unit": "h"}, {"measurement": "remaining at 96 h", "setting": "[4]", "value": "> 75", "unit": "%"}, {"measurement": "half-life", "setting": "[7]", "value": "> 96", "unit": "h"}, {"measurement": "CC50 at 48 h", "setting": "[8]", "value": "> 100000", "unit": "nM"}, {"measurement": "EC50", "setting": "[1]", "value": 90, "unit": "nM"}]}
{"smiles": "CCC(CC)O[C@@H]1C=C(C(=O)O)C[C@H](N/C(N)=N/C(=O)[C@@H](C)c2ccc3cc(OC)ccc3c2)[C@H]1NC(C)=O", "values": [{"measurement": "remaining at 96 h", "setting": "[2]", "value": 76, "unit": "%"}, {"measurement": "half-life", "setting": "[13]", "value": 69.7, "unit": "h"}, {"measurement": "half-life", "setting": "[3]", "value": 76.7, "unit": "h"}, {"measurement": "half-life", "setting": "[18]", "value": 64.9, "unit": "h"}, {"measurement": "remaining at 96 h", "setting": "[4]", "value": "> 75", "unit": "%"}, {"measurement": "half-life", "setting": "[5]", "value": "> 96", "unit": "h"}, {"measurement": "half-life", "setting": "[6]", "value": 81.4, "unit": "h"}, {"measurement": "half-life", "setting": "[7]", "value": "> 96", "unit": "h"}, {"measurement": "CC50 at 48 h", "setting": "[8]", "value": "> 100000", "unit": "nM"}, {"measurement": "EC50", "setting": "[1]", "value": 2, "unit": "nM"}]}
{"smiles": "CCC(CC)O[C@@H]1C=C(P(=O)(O)O)C[C@H](NC(=N)N)[C@H]1NC(C)=O", "values": [{"measurement": "EC50", "setting": "[1]", "value": 3.8, "unit": "nM"}]}
{"smiles": "CCOC(=O)C1=C[C@@H](OC(CC)CC)[C@H](NC(C)=O)[C@@H](N)C1", "values": [{"measurement": "Activity", "setting": "[9]", "value": "Active"}]}
